Values after ≈ are worked out from the molar mass of the structure shown.
Test system: Candida albicans
Experiment: Minimum inhibitory concentration (MIC) to Candida albicans after 48 hr
Type: functional
Settings: not given
Procedure, shortened: (§1)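 Antifungal susceptibility read visually; MIC taken as lowest drug concentration giving 90–100% inhibition of visible growth relative to drug-free controls, read over 48 h, or after 24 h where footnoted. Organisms: C. parapsilosis, C. albicans, Cryptococcus neoformans, C. glabrata, Aspergillus fumigatus, Aspergillus flavus.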

MIC	SMILES
0.25 µg/mL (≈ 0.503 µM)	C=C(C#N)CN1C[C@H](OCC23C[C@@H]4[C@H](C)CC[C@H]4C4(C=O)CC2C=C(C(C)C)[C@@]34C(=O)O)OC[C@H]1C
2 µg/mL (≈ 3.91 µM)	CC(C)C1=CC2CC3(C=O)[C@@H]4CC[C@@H](C)[C@H]4CC2(CO[C@H]2CN(C4C=CCCC4)[C@H](C)CO2)[C@]13C(=O)O (some centres not stated)
< 0.06 µg/mL	C=C(Cl)CN1C[C@H](OCC23C[C@@H]4[C@H](C)CC[C@H]4C4(C=O)CC2C=C(C(C)C)[C@@]34C(=O)O)OC[C@H]1C(C)C
< 0.06 µg/mL	CC(C)C1=CC2CC3(C=O)[C@@H]4CC[C@@H](C)[C@H]4CC2(CO[C@H]2CN(CC=C(Cl)Cl)[C@H](C)CO2)[C@]13C(=O)O
0.5 µg/mL (≈ 0.958 µM)	C=C(Cl)CN1C[C@H](OCC23C[C@@H]4[C@H](C)CC[C@H]4C4(C=O)CC2C=C(C(C)C)[C@@]34C(=O)O)OC[C@H]1CO
< 0.06 µg/mL	C=C(Cl)CN1C[C@H](OCC23C[C@@H]4[C@H](C)CC[C@H]4C4(C=O)CC2C=C(C(C)C)[C@@]34C(=O)O)OC[C@H]1C

Test system: not listed separately
Experiment: Half life period was measured upon oral administration (20 mg/kg)
Type: ADME, organism-based
Settings: in vivo
Procedure, shortened: (§2)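 Mice dosed iv at 5 mg/kg or orally at 20 mg/kg, n = 3; drug concentrations measured in plasma/serum over time to derive half-life, Cmax, total body clearance, steady-state volume and oral bioavailability.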

half-life	SMILES
186 min	C=C(Cl)CN1C[C@H](OCC23C[C@@H]4[C@H](C)CC[C@H]4C4(C=O)CC2C=C(C(C)C)[C@@]34C(=O)O)OC[C@H]1C(C)C
126 min	C=C(Cl)CN1C[C@H](OCC23C[C@@H]4[C@H](C)CC[C@H]4C4(C=O)CC2C=C(C(C)C)[C@@]34C(=O)O)OC[C@H]1C

Test system: Nakaseomyces glabratus
Experiment: Minimum inhibitory concentration (MIC) to Candida glabrata after 48 hours
Type: functional
Settings: not given
Procedure, shortened: as §1

MIC	SMILES
0.125 µg/mL (≈ 0.247 µM)	C=C(Cl)CN1C[C@H](OCC23C[C@@H]4[C@H](C)CC[C@H]4C4(C=O)CC2C=C(C(C)C)[C@@]34C(=O)O)OC[C@H]1C

Same assay, conditions: Nakaseomyces glabratus, 48 h; read-out: MIC

MIC	SMILES
1 µg/mL (≈ 2.01 µM)	C=C(C#N)CN1C[C@H](OCC23C[C@@H]4[C@H](C)CC[C@H]4C4(C=O)CC2C=C(C(C)C)[C@@]34C(=O)O)OC[C@H]1C
8 µg/mL (≈ 15.6 µM)	CC(C)C1=CC2CC3(C=O)[C@@H]4CC[C@@H](C)[C@H]4CC2(CO[C@H]2CN(C4C=CCCC4)[C@H](C)CO2)[C@]13C(=O)O (some centres not stated)
< 0.06 µg/mL	C=C(Cl)CN1C[C@H](OCC23C[C@@H]4[C@H](C)CC[C@H]4C4(C=O)CC2C=C(C(C)C)[C@@]34C(=O)O)OC[C@H]1C(C)C
< 0.06 µg/mL	CC(C)C1=CC2CC3(C=O)[C@@H]4CC[C@@H](C)[C@H]4CC2(CO[C@H]2CN(CC=C(Cl)Cl)[C@H](C)CO2)[C@]13C(=O)O
1 µg/mL (≈ 1.92 µM)	C=C(Cl)CN1C[C@H](OCC23C[C@@H]4[C@H](C)CC[C@H]4C4(C=O)CC2C=C(C(C)C)[C@@]34C(=O)O)OC[C@H]1CO
0.125 µg/mL (≈ 0.247 µM)	C=C(Cl)CN1C[C@H](OCC23C[C@@H]4[C@H](C)CC[C@H]4C4(C=O)CC2C=C(C(C)C)[C@@]34C(=O)O)OC[C@H]1C

Test system: Candida parapsilosis
Experiment: Minimum inhibitory concentration (MIC) to Candida parapsilosis after 48 hr
Type: functional
Settings: not given
Procedure, shortened: as §1

MIC	SMILES
1 µg/mL (≈ 1.98 µM)	C=C(Cl)CN1C[C@H](OCC23C[C@@H]4[C@H](C)CC[C@H]4C4(C=O)CC2C=C(C(C)C)[C@@]34C(=O)O)OC[C@H]1C

Same assay, conditions: Lodderomyces parapsilosis, 48 h; read-out: MIC

MIC	SMILES
> 128 µg/mL	C=C(C#N)CN1C[C@H](OCC23C[C@@H]4[C@H](C)CC[C@H]4C4(C=O)CC2C=C(C(C)C)[C@@]34C(=O)O)OC[C@H]1C
> 128 µg/mL	CC(C)C1=CC2CC3(C=O)[C@@H]4CC[C@@H](C)[C@H]4CC2(CO[C@H]2CN(C4C=CCCC4)[C@H](C)CO2)[C@]13C(=O)O (some centres not stated)
2 µg/mL (≈ 3.74 µM)	C=C(Cl)CN1C[C@H](OCC23C[C@@H]4[C@H](C)CC[C@H]4C4(C=O)CC2C=C(C(C)C)[C@@]34C(=O)O)OC[C@H]1C(C)C
32 µg/mL (≈ 59.2 µM)	CC(C)C1=CC2CC3(C=O)[C@@H]4CC[C@@H](C)[C@H]4CC2(CO[C@H]2CN(CC=C(Cl)Cl)[C@H](C)CO2)[C@]13C(=O)O
128 µg/mL (≈ 245 µM)	C=C(Cl)CN1C[C@H](OCC23C[C@@H]4[C@H](C)CC[C@H]4C4(C=O)CC2C=C(C(C)C)[C@@]34C(=O)O)OC[C@H]1CO
1 µg/mL (≈ 1.98 µM)	C=C(Cl)CN1C[C@H](OCC23C[C@@H]4[C@H](C)CC[C@H]4C4(C=O)CC2C=C(C(C)C)[C@@]34C(=O)O)OC[C@H]1C

Test system: Cryptococcus neoformans
Experiment: Minimum inhibitory concentration against Cryptococcus neoformans after 48 hours
Type: functional
Settings: not given
Procedure, shortened: as §1

MIC	SMILES
4 µg/mL (≈ 8.05 µM)	C=C(C#N)CN1C[C@H](OCC23C[C@@H]4[C@H](C)CC[C@H]4C4(C=O)CC2C=C(C(C)C)[C@@]34C(=O)O)OC[C@H]1C
> 128 µg/mL	CC(C)C1=CC2CC3(C=O)[C@@H]4CC[C@@H](C)[C@H]4CC2(CO[C@H]2CN(C4C=CCCC4)[C@H](C)CO2)[C@]13C(=O)O (some centres not stated)
< 0.06 µg/mL	C=C(Cl)CN1C[C@H](OCC23C[C@@H]4[C@H](C)CC[C@H]4C4(C=O)CC2C=C(C(C)C)[C@@]34C(=O)O)OC[C@H]1C(C)C
16 µg/mL (≈ 29.6 µM)	CC(C)C1=CC2CC3(C=O)[C@@H]4CC[C@@H](C)[C@H]4CC2(CO[C@H]2CN(CC=C(Cl)Cl)[C@H](C)CO2)[C@]13C(=O)O
2 µg/mL (≈ 3.83 µM)	C=C(Cl)CN1C[C@H](OCC23C[C@@H]4[C@H](C)CC[C@H]4C4(C=O)CC2C=C(C(C)C)[C@@]34C(=O)O)OC[C@H]1CO
< 0.06 µg/mL	C=C(Cl)CN1C[C@H](OCC23C[C@@H]4[C@H](C)CC[C@H]4C4(C=O)CC2C=C(C(C)C)[C@@]34C(=O)O)OC[C@H]1C

Test system: not listed separately
Experiment: Half life period was measured upon intravenous administration (5 mg/kg)
Type: ADME, organism-based
Settings: in vivo
Procedure, shortened: as §2

half-life	SMILES
96 min	C=C(Cl)CN1C[C@H](OCC23C[C@@H]4[C@H](C)CC[C@H]4C4(C=O)CC2C=C(C(C)C)[C@@]34C(=O)O)OC[C@H]1C(C)C
108 min	C=C(Cl)CN1C[C@H](OCC23C[C@@H]4[C@H](C)CC[C@H]4C4(C=O)CC2C=C(C(C)C)[C@@]34C(=O)O)OC[C@H]1C

Test system: not listed separately
Experiment: Maximum plasma concentration was determined
Type: ADME, organism-based
Settings: not given
Procedure, shortened: as §2

Cmax	SMILES
3880 ng/mL	C=C(Cl)CN1C[C@H](OCC23C[C@@H]4[C@H](C)CC[C@H]4C4(C=O)CC2C=C(C(C)C)[C@@]34C(=O)O)OC[C@H]1C(C)C
5950 ng/mL	C=C(Cl)CN1C[C@H](OCC23C[C@@H]4[C@H](C)CC[C@H]4C4(C=O)CC2C=C(C(C)C)[C@@]34C(=O)O)OC[C@H]1C

Test system: not listed separately
Experiment: Total body clearance was determined
Type: ADME, organism-based
Settings: in vivo
Procedure, shortened: as §2

clearance	SMILES
20 mL/min/kg	C=C(Cl)CN1C[C@H](OCC23C[C@@H]4[C@H](C)CC[C@H]4C4(C=O)CC2C=C(C(C)C)[C@@]34C(=O)O)OC[C@H]1C(C)C
95 mL/min/kg	C=C(Cl)CN1C[C@H](OCC23C[C@@H]4[C@H](C)CC[C@H]4C4(C=O)CC2C=C(C(C)C)[C@@]34C(=O)O)OC[C@H]1C

Test system: not listed separately
Experiment: Oral bioavailability
Type: ADME, organism-based
Settings: eutheria, in vivo
Procedure, shortened: as §2

bioavailability	SMILES
83%	C=C(Cl)CN1C[C@H](OCC23C[C@@H]4[C@H](C)CC[C@H]4C4(C=O)CC2C=C(C(C)C)[C@@]34C(=O)O)OC[C@H]1C(C)C
100%	C=C(Cl)CN1C[C@H](OCC23C[C@@H]4[C@H](C)CC[C@H]4C4(C=O)CC2C=C(C(C)C)[C@@]34C(=O)O)OC[C@H]1C

Test system: Aspergillus fumigatus
Experiment: Minimum inhibitory concentration (MIC) to Aspergillus fumigatus after 48 hr
Type: functional
Settings: not given
Procedure, shortened: as §1

MIC	SMILES
32 µg/mL (≈ 63.2 µM)	C=C(Cl)CN1C[C@H](OCC23C[C@@H]4[C@H](C)CC[C@H]4C4(C=O)CC2C=C(C(C)C)[C@@]34C(=O)O)OC[C@H]1C

Same assay, conditions: Aspergillus fumigatus, 48 h; read-out: MIC

MIC	SMILES
> 128 µg/mL	C=C(C#N)CN1C[C@H](OCC23C[C@@H]4[C@H](C)CC[C@H]4C4(C=O)CC2C=C(C(C)C)[C@@]34C(=O)O)OC[C@H]1C
> 128 µg/mL	CC(C)C1=CC2CC3(C=O)[C@@H]4CC[C@@H](C)[C@H]4CC2(CO[C@H]2CN(C4C=CCCC4)[C@H](C)CO2)[C@]13C(=O)O (some centres not stated)
32 µg/mL (≈ 59.9 µM)	C=C(Cl)CN1C[C@H](OCC23C[C@@H]4[C@H](C)CC[C@H]4C4(C=O)CC2C=C(C(C)C)[C@@]34C(=O)O)OC[C@H]1C(C)C
> 128 µg/mL	CC(C)C1=CC2CC3(C=O)[C@@H]4CC[C@@H](C)[C@H]4CC2(CO[C@H]2CN(CC=C(Cl)Cl)[C@H](C)CO2)[C@]13C(=O)O
> 128 µg/mL	C=C(Cl)CN1C[C@H](OCC23C[C@@H]4[C@H](C)CC[C@H]4C4(C=O)CC2C=C(C(C)C)[C@@]34C(=O)O)OC[C@H]1CO
32 µg/mL (≈ 63.2 µM)	C=C(Cl)CN1C[C@H](OCC23C[C@@H]4[C@H](C)CC[C@H]4C4(C=O)CC2C=C(C(C)C)[C@@]34C(=O)O)OC[C@H]1C

Test system: not listed separately
Experiment: Volume of steady state concentration was determined
Type: ADME, organism-based
Settings: in vivo; read-out: Vss
Procedure, shortened: as §2

Vd	SMILES
1.6 L/kg	C=C(Cl)CN1C[C@H](OCC23C[C@@H]4[C@H](C)CC[C@H]4C4(C=O)CC2C=C(C(C)C)[C@@]34C(=O)O)OC[C@H]1C(C)C
7.1 L/kg	C=C(Cl)CN1C[C@H](OCC23C[C@@H]4[C@H](C)CC[C@H]4C4(C=O)CC2C=C(C(C)C)[C@@]34C(=O)O)OC[C@H]1C

Test system: Aspergillus flavus
Experiment: Minimum inhibitory concentration (MIC) against Aspergillus flavus after 24 hours
Type: functional
Settings: not given
Procedure, shortened: as §1

MIC	SMILES
0.5 µg/mL (≈ 0.988 µM)	C=C(Cl)CN1C[C@H](OCC23C[C@@H]4[C@H](C)CC[C@H]4C4(C=O)CC2C=C(C(C)C)[C@@]34C(=O)O)OC[C@H]1C

Same assay, conditions: Aspergillus flavus, 24 h; read-out: MIC

MIC	SMILES
128 µg/mL (≈ 258 µM)	C=C(C#N)CN1C[C@H](OCC23C[C@@H]4[C@H](C)CC[C@H]4C4(C=O)CC2C=C(C(C)C)[C@@]34C(=O)O)OC[C@H]1C
> 128 µg/mL	CC(C)C1=CC2CC3(C=O)[C@@H]4CC[C@@H](C)[C@H]4CC2(CO[C@H]2CN(C4C=CCCC4)[C@H](C)CO2)[C@]13C(=O)O (some centres not stated)
2 µg/mL (≈ 3.74 µM)	C=C(Cl)CN1C[C@H](OCC23C[C@@H]4[C@H](C)CC[C@H]4C4(C=O)CC2C=C(C(C)C)[C@@]34C(=O)O)OC[C@H]1C(C)C
> 128 µg/mL	CC(C)C1=CC2CC3(C=O)[C@@H]4CC[C@@H](C)[C@H]4CC2(CO[C@H]2CN(CC=C(Cl)Cl)[C@H](C)CO2)[C@]13C(=O)O
> 128 µg/mL	C=C(Cl)CN1C[C@H](OCC23C[C@@H]4[C@H](C)CC[C@H]4C4(C=O)CC2C=C(C(C)C)[C@@]34C(=O)O)OC[C@H]1CO
0.5 µg/mL (≈ 0.988 µM)	C=C(Cl)CN1C[C@H](OCC23C[C@@H]4[C@H](C)CC[C@H]4C4(C=O)CC2C=C(C(C)C)[C@@]34C(=O)O)OC[C@H]1C
